Measurements reported in paper PMC11452527 (Nature Communications, 2024).
Read-outs that look alike come from different tables or passages of the source. Blank lines part the entries; values can stand above or below the compound they belong to.

Experiments:
αIIbβ3 [1] = details: cited from earlier work
platelets = details: cited from earlier work
C57BL/6J mice [2] = test: Tail vein bleeding model; assay type: in vivo, mouse; details: at the dose that suppressed femoral VT
[3] = Plasma protein binding by rapid equilibrium dialysis; assay type: in vitro ADME; details: human, platelet-free human plasma
αIIbβ3 [4] = molecular target: T1, αIIbβ3 (Homo sapiens, UniProt P05106+P08514); test: ODE model of inhibitor occupancy of αIIbβ3; details: ODEs Eq 16-22
T1 sequence (P08514 32-887 limits assumed): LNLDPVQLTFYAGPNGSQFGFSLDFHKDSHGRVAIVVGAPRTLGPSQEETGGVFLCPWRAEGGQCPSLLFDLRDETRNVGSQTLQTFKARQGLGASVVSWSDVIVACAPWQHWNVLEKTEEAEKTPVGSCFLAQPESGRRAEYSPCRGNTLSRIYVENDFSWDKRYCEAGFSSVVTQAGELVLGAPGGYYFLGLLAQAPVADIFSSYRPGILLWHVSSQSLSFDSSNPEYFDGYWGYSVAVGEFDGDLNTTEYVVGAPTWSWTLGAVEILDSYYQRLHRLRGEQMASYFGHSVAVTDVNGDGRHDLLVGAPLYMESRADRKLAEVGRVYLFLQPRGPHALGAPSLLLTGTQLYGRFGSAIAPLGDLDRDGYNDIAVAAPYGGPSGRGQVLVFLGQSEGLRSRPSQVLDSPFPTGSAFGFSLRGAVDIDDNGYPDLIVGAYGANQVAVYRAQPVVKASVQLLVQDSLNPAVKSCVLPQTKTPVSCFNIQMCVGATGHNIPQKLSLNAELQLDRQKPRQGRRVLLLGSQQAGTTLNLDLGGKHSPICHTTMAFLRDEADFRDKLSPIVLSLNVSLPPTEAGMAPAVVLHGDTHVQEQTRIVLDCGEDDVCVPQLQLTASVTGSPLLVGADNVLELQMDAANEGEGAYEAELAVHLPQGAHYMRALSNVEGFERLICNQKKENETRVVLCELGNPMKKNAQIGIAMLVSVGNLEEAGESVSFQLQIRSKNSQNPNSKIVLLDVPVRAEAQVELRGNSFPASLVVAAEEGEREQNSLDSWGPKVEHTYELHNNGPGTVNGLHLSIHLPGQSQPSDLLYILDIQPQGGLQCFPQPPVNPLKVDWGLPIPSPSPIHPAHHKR
T1 sequence (P08514 891-1039 partner limits assumed): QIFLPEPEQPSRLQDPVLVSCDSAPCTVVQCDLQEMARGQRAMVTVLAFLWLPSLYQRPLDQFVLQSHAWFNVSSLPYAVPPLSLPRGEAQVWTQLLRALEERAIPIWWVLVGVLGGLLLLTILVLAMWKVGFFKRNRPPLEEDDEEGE
T1 sequence (P05106 27-788): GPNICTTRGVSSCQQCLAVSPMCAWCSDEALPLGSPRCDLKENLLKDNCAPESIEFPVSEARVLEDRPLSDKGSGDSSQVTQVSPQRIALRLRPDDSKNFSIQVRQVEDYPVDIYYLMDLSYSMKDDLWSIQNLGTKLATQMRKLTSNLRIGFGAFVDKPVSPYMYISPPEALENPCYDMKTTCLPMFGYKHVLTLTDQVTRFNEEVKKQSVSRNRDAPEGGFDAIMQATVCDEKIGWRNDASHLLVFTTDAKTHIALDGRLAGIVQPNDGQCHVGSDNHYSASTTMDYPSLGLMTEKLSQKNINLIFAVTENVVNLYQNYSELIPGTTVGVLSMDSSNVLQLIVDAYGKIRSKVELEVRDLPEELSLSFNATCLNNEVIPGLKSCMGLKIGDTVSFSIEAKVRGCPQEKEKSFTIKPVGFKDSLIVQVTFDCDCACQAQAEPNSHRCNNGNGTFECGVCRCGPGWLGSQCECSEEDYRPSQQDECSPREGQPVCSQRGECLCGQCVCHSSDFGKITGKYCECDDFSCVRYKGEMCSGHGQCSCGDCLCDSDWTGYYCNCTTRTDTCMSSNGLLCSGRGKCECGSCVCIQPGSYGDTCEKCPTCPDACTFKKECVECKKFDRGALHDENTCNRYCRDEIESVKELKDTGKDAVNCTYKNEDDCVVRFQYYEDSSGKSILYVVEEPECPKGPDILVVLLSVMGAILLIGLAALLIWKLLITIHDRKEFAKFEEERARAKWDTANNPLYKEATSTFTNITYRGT

human PRP = test: Thrombin-induced clot retraction in platelet-rich plasma; assay type: cell-based; details: read-out: IC50clot
platelets in whole blood = test: ADP-induced platelet aggregation in 1:1 diluted whole blood; assay type: cell-based; details: Homo sapiens, read-out: IC50agg
C57BL/6J mice [5] = test: Thrombin-induced femoral vein thrombosis model; assay type: in vivo, mouse; details: bolus tirofiban 0.025 μg/g, m-tirofiban 0.3 μg/g
αIIbβ3 [6] = molecular target: T1, αIIbβ3; test: LIBS AP5 epitope exposure on platelet αIIbβ3; assay type: cell-based; details: washed human platelets; tirofiban 0.17 μM, m-tirofiban 16 μM, Hr10 7.6 μM
Summary of the method: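 Washed platelets came from citrated blood of drug-free donors: PRP was spun with PGE1 (20 ng/ml final), washed in Ringer's citrate-dextrose, and resuspended in Tyrode's buffer (pH 7.4, 0.02% BSA, 1 mM Ca²⁺/Mg²⁺). Buffer or test compound was preincubated 20 min at RT without stirring, then ADP (20 µM) plus Alexa647-AP5 (10 µg/mL) was added for 30 min at RT. Samples were diluted, fixed in 2% paraformaldehyde, and read by flow-cytometric MFI. Mean + s.e., n = 4 donors.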

Compound: N=C(N)c1ccc(C(=O)N[C@@H](Cc2ccc([N+](=O)[O-])cc2)C(=O)N2CCc3nn(CC(=O)O)cc3C2)cc1 [UR-2922]
- Kd (αIIbβ3 [1]; read-out: mean Kd to αIIbβ3): 0.3 nM
- IC50clot/IC50agg ratio (platelets): 20.63

- bleeding time vs PBS (C57BL/6J mice [2]): prolonged bleeding time
- bleeding vs PBS (C57BL/6J mice [2]): significant bleeding
- fraction unbound at 24 h, 2 µM [3]: 0.413 ± 0.0303
- concentration for 50% occupancy of αIIbβ3 (50% OCCL:T) (αIIbβ3 [4]; 1:1 diluted whole blood): 26.5 nM
- concentration for 50% occupancy of αIIbβ3 (50% OCCL:T) (αIIbβ3 [4]; undiluted whole blood): 38.0 nM
- IC50 (human PRP): 162 ± 61 nM
- IC50 (platelets in whole blood): 6 ± 0.58 nM
- AP5 epitope expression above that seen with ADP (or thrombin) alone (αIIbβ3 [6]): large increase
Compound: CCCCS(=O)(=O)N[C@@H](Cc1ccc(OCCCCC2CCNCC2)cc1)C(=O)O [tirofiban]
- Kd (αIIbβ3 [1]; read-out: Kd for pretreated (inactive) αIIbβ3): 15 nM
- total accumulation of fibrin vs untreated (C57BL/6J mice [5]): significant only at a p-value of 0.0606

Compound: fibrinogen
- Kd (αIIbβ3 [1]; read-out: Kd,F of fibrinogen to αIIbβ3, assumed in ODE model ref 58): 143 nM
